# Assay results collected from several papers.
# Compare with care: the assays were run in different laboratories.
# PDE10A: cAMP and cAMP-inhibited cGMP 3',5'-cyclic phosphodiesterase 10A (PDE10A, Homo sapiens, UniProt Q9Y233)
# DRD3: D(3) dopamine receptor (DRD3, Homo sapiens, UniProt P35462)
Structure (SMILES),target,test,conditions,quantity,result
COc1cc2ncnc(Cc3ccnc(-c4ccccc4)c3)c2cc1OC,PDE10A,"enzyme activity, inhibitor, FP",0.1 µM,inhibition,58%
CCCCC(=O)Nc1ccc(-c2ccc3ncn(CCC)c(=O)c3c2)cn1,"Leukocyte tyrosine kinase receptor (LTK, Homo sapiens, UniProt P29376)","binding, competition with immobilised ligand",0.5 µM,remaining binding,100%
Cc1[nH]c(C)c(S(=O)(=O)Nc2cc(Cl)cc(Cl)c2Cl)c1C(=O)N1CCC(F)(F)C1,DRD3,"β-arrestin recruitment, agonist",90 min,Emax,103%
C1=C/COCc2cc(ccc2OCCN2CCCC2)Nc2nccc(n2)-c2cccc(c2)COC/1,"AP2-associated protein kinase 1 (AAK1, Homo sapiens, UniProt Q2M2I8)",binding,0.1 µM,remaining binding,52%
COc1ccc(Cc2nccc3cc(OC)c(OC)cc23)cc1,PDE10A,"enzyme activity, inhibitor, FP",0.1 µM,inhibition,38%
COc1ccc2oc(-c3ccc4nc(N)oc4c3)c/c(=N\c3ccccc3NC(=O)CCN)c2c1,"Discoidin domain-containing receptor 2 (DDR2, Homo sapiens, UniProt Q16832)",binding,1 µM,remaining binding,85%
[2H]C1([2H])CCC([2H])([2H])N1C(=O)c1c(C)[nH]c(C)c1S(=O)(=O)Nc1ccc(C(F)(F)F)c(Cl)c1,DRD3,"β-arrestin recruitment, agonist",90 min,Emax,92%
COc1ccc(Cc2ccnc3ccccc23)cc1OC,PDE10A,"enzyme activity, inhibitor, FP",0.1 µM,inhibition,11%
Cc1[nH]c(C)c(S(=O)(=O)Nc2ccc(Cl)c(C(F)(F)F)c2)c1C(=O)N1CCC(F)(F)C1,DRD3,"β-arrestin recruitment, agonist",90 min,Emax,109%
COc1cc2ccnc(C(=O)c3cccc4ccccc34)c2cc1OC,PDE10A,"enzyme activity, inhibitor, FP",0.1 µM,inhibition,0%
CCOC(=O)[C@@]12C[C@@H]1[C@@H](n1cnc3c(NCCCCc4ccccc4)nc(C#Cc4ccc(Cl)s4)nc31)[C@H](O)[C@@H]2O,"Sodium-dependent dopamine transporter (SLC6A3, Homo sapiens, UniProt Q01959)","ligand displacement, radioligand",10 µM,inhibition,9%
Cc1[nH]c(C)c(S(=O)(=O)Nc2ccc(C(F)(F)F)c(Cl)c2Cl)c1C(=O)N1CCC(F)(F)C1,DRD3,"β-arrestin recruitment, agonist",90 min,Emax,105%
